Results reported in ChEMBL document CHEMBL1142205 (Antimicrob Agents Chemother, 2007).
Activity calls are given as the source filed them. The calls are words filed in the database; no cut-off is given here.

How the values were obtained:
[1] = tested on: Plasmodium falciparum; test: Growth inhibition of chloroquine-resistant Plasmodium falciparum 7G8 at 20 uM; assay type: functional, organism-based
Outline: (§1)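 Sorbitol-synchronised ring-stage parasites were seeded at 0.5% parasitemia and 5% hematocrit in 24-well plates. […] Parasitemia was counted daily for 4 days on Giemsa-stained smears, as means of three replicate samples.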

[2] = tested on: Plasmodium falciparum; test: Inhibition of Plasmodium falciparum 3D7 recombinant GCN5 by HAT assay at 100 uM
Outline: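 Recombinant PfGCN5 HAT domain (30 ng) with 1 μg bovine core histones preincubated ± drug in HAT buffer, 30°C, 10 min, then 0.1 μCi [3H]acetyl-CoA for 10 min. Half spotted on P-81 filters, washed at pH 9.2, scintillation counted; half resolved by SDS-PAGE/fluorography. DMSO solvent control; triplicates.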

[3] = tested on: Plasmodium falciparum; test: Inhibition of nuclear GCN5 in Plasmodium falciparum after 8 hrs by liquid HAT assay at 25 to 100 uM
[4] = tested on: Plasmodium falciparum; test: Growth arrest of Plasmodium falciparum at 50 uM; assay type: functional, organism-based
Outline: (§2)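 Maturation assay: synchronized ring-stage parasites in 24-well plates with 50 μM drug and increasing mannitol concentrations. When control schizonts matured, schizonts per 5,000 red cells counted in each well.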

[5] = tested on: Plasmodium falciparum; test: Growth restoration of Plasmodium falciparum at 50 uM with 400 uM mannitol; assay type: functional, organism-based; outline: as §2
[6] = tested on: Plasmodium falciparum; test: Pro-oxidant activity in Plasmodium falciparum as increased ROS; assay type: functional, organism-based
Outline: (§3)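 Parasitized cells preloaded with 50 μM DCFH-DA, 37°C, 30 min, washed, then exposed to drug for 4 h, alone or with mannitol (50 μM) or ascorbic acid plus reduced glutathione (1 mM each). Flow cytometry at ex 485/em 535 nm; ROS taken as mean fluorescence intensity. SD from three experiments.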

[7] = tested on: Plasmodium falciparum; test: Inhibition of GCN5 in Plasmodium falciparum assessed as hyperacetylation of H3-K9 and H3-K14 at 20 uM after 12 hrs; conditions: 3D7, in the assay text read “hypoacetylation” for “hyperacetylation”
Outline: (§4)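 Unsynchronized 3D7 cultures exposed to 20 μM drug for 4 or 12 h (aliquots treated from 0 or 8 h, all harvested at 12 h), with or without 300 μM mannitol. Histones acid-extracted, equal amounts run on SDS-PAGE and immunoblotted with acetylation site-specific antibodies; anti-H4 as loading control.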

[8] = tested on: Plasmodium falciparum; test: Growth restoration of Plasmodium falciparum at 50 uM with 300 uM mannitol; assay type: functional, organism-based; outline: as §2
[9] = tested on: Plasmodium falciparum; test: Decreased reactive oxygen species in Plasmodium falciparum with 50 uM mannitol; assay type: functional, organism-based; outline: as §3
[10] = tested on: Plasmodium falciparum; test: Decreased reactive oxygen species in Plasmodium falciparum with 1 mM ascorbic acid and 1 mM reduced glutathione; assay type: functional, organism-based; outline: as §3
[11] = tested on: Plasmodium falciparum; test: Increase in intracellular reactive oxygen species in Plasmodium falciparum at 50 uM; assay type: functional, organism-based; outline: as §3
[12] = tested on: Plasmodium falciparum; test: Increased intracellular reactive oxygen species in Plasmodium falciparum at 1 uM; assay type: functional, organism-based; outline: as §3
[13] = tested on: Plasmodium falciparum; test: Activity of GCN5 in Plasmodium falciparum assessed as increase in acetylation of H3-K9 and H3-K14 at 20 uM in presence of mannitol; outline: as §4
[14] = tested on: Plasmodium falciparum; test: Restoration of nuclear GCN5 activity in Plasmodium falciparum at 50 uM in presence of 300 uM mannitol
[15] = tested on: Plasmodium falciparum; test: Restoration of nuclear GCN5 activity in Plasmodium falciparum at 50 uM in presence of 5000 units/ml catalase
[16] = tested on: Plasmodium falciparum; test: Restoration of nuclear GCN5 activity in Plasmodium falciparum at 50 uM in presence of 400 units/ml superoxide dismutase
[17] = tested on: Plasmodium falciparum; test: (§5) Antimalarial activity against chloroquine-susceptible Plasmodium falciparum D10; assay type: functional, organism-based
Outline: (§6)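 Asexual P. falciparum cultured in human O+ erythrocytes at 37°C under 5% CO2/3% O2 and sorbitol-synchronised. Ring stages were set at 1% parasitemia and 5% hematocrit in low-hypoxanthine medium, in triplicate. […] Uninfected-RBC counts were subtracted and IC50/IC90 taken by linear regression with 95% CI.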

[18] = tested on: Plasmodium falciparum; test: as §5; assay type: functional, organism-based; outline: as §6; remark: listed apart in the source
[19] = tested on: Plasmodium falciparum; test: Antimalarial activity against chloroquine-resistant Plasmodium falciparum Dd2; assay type: functional, organism-based; outline: as §6
[20] = tested on: Plasmodium falciparum; test: Antimalarial activity against chloroquine-resistant Plasmodium falciparum 7G8; assay type: functional, organism-based; outline: as §6
[21] = tested on: Plasmodium falciparum; test: Growth inhibition of chloroquine-susceptible Plasmodium falciparum 3D7 at 5 uM; assay type: functional, organism-based
Outline: (§7)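 Strain 3D7, sorbitol-synchronized rings, seeded at 0.5% parasitemia, 5% hematocrit in O+ erythrocytes, RPMI/Albumax medium, 37°C, 5% CO2/3% O2. Continuous exposure to 5 or 20 μM (or none); parasitemia counted daily for 4 days on Giemsa smears, three replicates per point.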

[22] = tested on: Plasmodium falciparum; test: Growth inhibition of chloroquine-susceptible Plasmodium falciparum 3D7 at 20 uM; assay type: functional, organism-based; outline: as §7
[23] = tested on: Plasmodium falciparum; test: Growth inhibition of chloroquine-resistant Plasmodium falciparum 7G8 at 5 uM; assay type: functional, organism-based; outline: as §1
[24] = tested on: Plasmodium falciparum; test: Increase of Plasmodium falciparum 3D7 mitochondrial DNA damage by real-time PCR analysis; assay type: functional
Outline: (§8)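 3D7 early trophozoites at 5% parasitemia and 5% hematocrit exposed to drug or DMSO for 6 h at 37°C. Genomic DNA by proteinase K/phenol-chloroform, quantified by dot blot; SYBR green real-time PCR on 1 ng DNA. Lesions derived from CT shift relative to control, control amplification efficiency set at 1.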

[25] = tested on: Plasmodium falciparum; test: Increase of Plasmodium falciparum 3D7 nuclear DNA damage by real-time PCR analysis; assay type: functional; outline: as §8
[26] = tested on: Plasmodium falciparum; test: Increased DNA damage in Plasmodium falciparum after 12 hrs in TUNEL assay; assay type: functional, organism-based
Outline: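 Ring-stage parasites exposed to 20 or 50 μM for 12 h, with or without 400 μM mannitol. Percoll-purified, fixed on poly-L-lysine slides, TUNEL with fluorescein-dUTP, propidium iodide counterstain. 300 cells scored per treatment for percent labeled; triplicate samples.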

COc1cc(/C=C/C(=O)CC(=O)/C=C/c2ccc(O)c(OC)c2)ccc1O [CURCUMIN]
Activity [1]: Active
inhibition [2]: 95%
Activity [3]: Active
Activity [4]: Active
Activity [5]: Active
Activity [6]: Dose-dependent effect
Activity [7]: Active
Activity [8]: Active
Activity [9]: Active
Activity [10]: Active
Activity [11]: Active
Activity [12]: Active
Activity [13]: Active
Activity [14]: Active
Activity [15]: Active
Activity [16]: Active
IC50 [17]: 22.9 µM
IC90 [17]: 41.3 µM
IC50 [18]: 22.9 µM
IC90 [18]: 41.3 µM
IC50 [19]: 27.4 µM
IC90 [19]: 49.4 µM
IC50 [20]: 29.6 µM
IC90 [20]: 53.3 µM
Activity [21]: Active
Activity [22]: Active
Activity [23]: Active
Activity [24]: Active
Activity [25]: Active
Activity [26]: Active
